Results as given in ChEMBL document CHEMBL1124378, “Synthesis and pharmacological evaluation of a series of 4-piperazinylpyrazolo[3,4-b]- and -[4,3-b][1,5]benzodiazepines as potential anxiolytics” (J Med Chem, 1989).

Columns and labels:
Mus musculus [1] = experiment: Compound administered perorally was evaluated for the hypothermia (rectal temperature) in mice; type: functional
Summary of the method: (§1)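 Groups of three CFW mice (21-23 g) received oral compound in water or 0.5% carboxymethylcellulose. Rectal temperature was taken at 0.25, 2.5 and 5.0 h. Mean change from the group's initial mean was summed over the three times. Hypothermia scored if the summed reduction was >4 °C.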

[2] = molecular target: Muscarinic acetylcholine receptor; experiment: Compound was evaluated for the inhibition of [3H]QNB binding to Muscarinic acetylcholine receptor from male Olac rat brain.
Rattus norvegicus [3] = experiment: Compound administered perorally was evaluated for the conditioned avoidance response in rats; type: functional
Summary of the method: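 Olac-Wistar rats (120-130 g) trained to cross a shuttle box on a 5-s buzzer, with mild shock if no response within 1 s after it ends. Only high-responders used. Groups of five were dosed orally in water or 0.5% carboxymethylcellulose 1 h 50 min before testing. After 10-min habituation they were tested 20 min. Blockade = shocks as % of stimuli presented.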

[4] = molecular target: D(2) dopamine receptor (Bos taurus) (UniProt P20288); experiment: Inhibition of [3H]spiperone binding to Dopamine receptor D2 from calf caudate
Mus musculus [5] = experiment: Dose below which no catalepsy was observed at any time period (following p.o. dosing); type: functional
Summary of the method: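 CFW mice (21-23 g), three per group, dosed orally in water or 0.5% carboxymethylcellulose. Checked at 0.25, 2.5 and 5.0 h for holding one hind limb on a 2-cm rubber bung and staying on a vertical grid, judged against a control by a trained observer.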

Rattus norvegicus [6] = experiment: Rotarod response in rat to assess muscular incoordination (following p.o. dosing); type: functional
Summary of the method: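 Male Olac-Wistar rats (140-150 g), five per group, fed ad libitum, dosed orally. Tested 1 and 2 h later on a horizontal rod (2 rpm, 32 mm diameter), maximum 30 s. Mean time compared with vehicle controls by Mann-Whitney U test, significant at p < 0.05.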

Mus musculus [7] = experiment: Compound administered perorally was evaluated for the hypothermia (rectal temperature ) in mice; type: functional; summary of the method: as §1
[8] = molecular target: D(2) dopamine receptor (Bos taurus) (UniProt P20288); experiment: Inhibition of [3H]spiperone binding to dopamine receptor D2 from calf caudate
[9] = molecular target: Muscarinic acetylcholine receptor; experiment: Inhibition of [3H]QNB binding to muscarinic cholinergic receptor from male Olac rat brain.

Structure (SMILES) | EDmin (Mus musculus [1]) [mg/kg] | IC50 [2] [µM] | ED (Rattus norvegicus [3]) [mg/kg] | IC50 [4] [µM] | EDmin (Mus musculus [5]) [mg/kg] | ED (Rattus norvegicus [6]) [mg/kg] | EDmin (Mus musculus [7]) [mg/kg] | IC50 [8] [µM] | IC50 [9] [µM]
CN1CCN(C2=Nc3cc(C(=O)c4ccccc4)ccc3Nc3nn(C)cc32)CC1 | >400 | > 1 | >50 | > 10 | >400 | >50 |  |  | 
CCn1cc2c(n1)Nc1cc(Cl)c(Cl)cc1N=C2N1CCN(C)CC1 | 50 | > 1 | >20 | 3.8 | 200 | 20 |  |  | 
Cn1cc2c(n1)Nc1ccc(F)cc1N=C2N1CCCCC1 | 400 | > 10 | 50 | > 10 | >400 | >50 |  |  | 
Cn1cc2c(n1)Nc1ccc(F)cc1N=C2N1CCN(CCO)CC1 | >200 | > 100 | >50 | 5.1 | >200 | >50 |  |  | 
Cc1nn(C)c2c1Nc1ccc(F)cc1N=C2N1CCN(C)CC1 | >200 | > 100 | >50 | > 10 | >200 | >50 |  |  | 
CN1CCN(C2=Nc3cc(C(F)(F)F)ccc3Nc3nn(C)cc32)CC1 | 50 | > 10 | 25 | 1.6 | 200 | >30 |  |  | 
CN1CCN(C2=Nc3ccc(Cl)cc3Nc3nn(C)cc32)CC1 | 100 | > 100 | >50 | > 10 | >400 | >50 |  |  | 
CN1CCN(C2=Nc3cc(S(C)(=O)=O)ccc3Nc3nn(C)cc32)CC1 | >200 | > 100 |  | > 10 | >200 | >50 |  |  | 
CN1CCN(C2=Nc3cc(Cl)c(Cl)cc3Nc3nn(C)cc32)CC1 |  | > 1 | >20 | > 10 | 50 | >50 | 25 |  | 
CN1CCN(C2=Nc3cc(F)ccc3Nc3nn(C)c(-c4ccccc4)c32)CC1 | 200 |  | >50 |  | >400 | >50 |  | 2.1 | > 100
Cc1c2c(nn1C)C(N1CCN(C)CC1)=Nc1cc(F)ccc1N2 |  |  |  | > 10 |  |  |  |  | 
Cn1cc2c(n1)Nc1ccc(F)cc1N=C2N1CC[N+](C)([O-])CC1 | 50 |  | >50 |  | 100 | >50 |  | > 10 | > 1
CN1CCN(C2=Nc3cc(F)ccc3Nc3nn(Cc4ccccc4)cc32)CC1 | 100 |  | 50 |  | >400 | >50 |  | 0.4 | > 100
CCCCCCCCCCn1cc2c(n1)Nc1ccc(Cl)cc1N=C2N1CCN(C)CC1 |  | > 10 | >50 | 2.5 | >400 | >50 | >400 |  | 
CCn1cc2c(n1)Nc1ccc(Cl)cc1N=C2N1CCN(C)CC1 | 6.25 |  | >15 |  | >400 | 20 |  | 0.34 | > 1
CCOC(=O)N1CCN(C2=Nc3cc(F)ccc3Nc3nn(C)cc32)CC1 | >200 | > 100 | >50 | > 10 | >200 | >50 |  |  | 
CC(C)Cn1cc2c(n1)Nc1ccc(Cl)cc1N=C2N1CCN(C)CC1 | 50 |  | >50 |  | 200 | >50 |  | 3.3 | > 10
Cn1cc2c(n1)Nc1ccc(Cl)cc1N=C2N | 25 | > 100 | >25 | > 10 | >25 | >50 |  |  | 
CN(C)CCNC1=Nc2cc(F)ccc2Nc2nn(C)cc21 | >400 | 6.1 | >50 | > 10 | >400 | >50 |  |  | 
CN1CCN(C2=Nc3cc(F)ccc3Nc3nn(-c4ccccc4)cc32)CC1 | >200 |  | 50 | 2.6 | >200 | >50 |  |  | > 10
CN1CCN(C2=Nc3c(Cl)cccc3Nc3nn(C)cc32)CC1 | 25 | > 100 | >50 | 0.86 | >400 | >50 |  |  | 
Cn1cc2c(n1)Nc1ccc(F)cc1N=C2N1CCN(Cc2ccccc2)CC1 | 50 | > 100 | >50 | 2.7 | >200 | 50 |  |  | 
CN1CCN(C2=Nc3cccc(Cl)c3Nc3nn(C)cc32)CC1 | 184 | > 100 | >50 | 4.7 | 184 | >50 |  |  | 
CN1CCN(C2=Nc3cc(I)ccc3Nc3nn(C)cc32)CC1 | 50 |  | >20 | > 1 | 50 | 25 |  |  | 
CN1CCN(C2=Nc3cc(Cl)ccc3Nc3nn(C4CCCC4)cc32)CC1 | 50 |  | 50 |  | >400 | >50 |  | 0.14 | > 10
Cn1cc2c(n1)Nc1ccc(F)cc1N=C2N1CCOCC1 | 200 | > 100 | >50 | > 100 | >400 | >50 |  |  | 
CN1CCN(C2=Nc3cc(F)c(F)cc3Nc3nn(C)cc32)CC1 | 25 |  | 50 |  | >200 | >50 |  | 0.76 | 21
Cn1cc2c(n1)Nc1ccc(F)cc1N=C2N1CCN(CC2CC2)CC1 | 50 | > 10 | >15 | 0.9 | 100 | 30 |  |  | 
